In ChEMBL document CHEMBL3352336, “Discovery libraries targeting the major enzyme classes: the serine hydrolases” (Bioorg Med Chem Lett, 2014):

Legend:
[1] = Retention time of the compound; format: physicochemical
[2] = biological target: T1, Fatty-acid amide hydrolase 1 (Rattus norvegicus, UniProt P97612); assay: Inhibition of recombinant rat FAAH preincubated for 3 hrs
T1 sequence (P97612 whole entry): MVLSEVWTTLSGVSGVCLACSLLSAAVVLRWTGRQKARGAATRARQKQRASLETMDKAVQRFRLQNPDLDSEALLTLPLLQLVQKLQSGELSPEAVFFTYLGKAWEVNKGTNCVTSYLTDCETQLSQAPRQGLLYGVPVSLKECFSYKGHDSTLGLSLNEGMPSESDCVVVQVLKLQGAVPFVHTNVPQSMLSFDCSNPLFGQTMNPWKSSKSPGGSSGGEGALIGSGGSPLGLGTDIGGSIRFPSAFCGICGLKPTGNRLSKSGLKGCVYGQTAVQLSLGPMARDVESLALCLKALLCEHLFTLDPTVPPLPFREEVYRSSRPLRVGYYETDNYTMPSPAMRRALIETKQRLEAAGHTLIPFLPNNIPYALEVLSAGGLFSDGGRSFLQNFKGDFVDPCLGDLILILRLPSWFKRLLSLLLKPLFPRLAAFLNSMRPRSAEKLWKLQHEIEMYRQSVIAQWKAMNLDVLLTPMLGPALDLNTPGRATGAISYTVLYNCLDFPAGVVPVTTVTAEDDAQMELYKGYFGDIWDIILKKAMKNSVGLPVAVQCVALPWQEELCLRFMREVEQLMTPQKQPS
Summary of the method: (§1)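 Recombinant FAAH (rFAAH) was preincubated with the inhibitor for 3 h before activity was measured. Results are reported as an apparent Ki in nM.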

[3] = biological target: T1, Fatty-acid amide hydrolase 1; assay: Irreversible inhibition of recombinant rat FAAH preincubated for 3 hrs; summary of the method: as §1

Compound	Retention_time [1]	Ki [2]	Ki [3]
N#Cc1cnn(C(=O)N2CCCCC2)c1	3.824 min	80 nM	
O=C(OCCCCc1ccccc1)n1cccn1	3.779 min	710 nM	
N#Cc1cnn(C(=O)Cc2ccc3ccccc3c2)c1	3.906 min		
Cc1cnn(C(=O)N2CCCCC2)c1	3.933 min	> 1000 nM	
O=C(NCc1ccc2ccccc2c1)n1cccn1	4.106 min		
Cc1cnn(C(=O)Nc2ccc3ccccc3c2)c1	3.9 min		
N#Cc1cnn(C(=O)Cc2ccc(-c3ccccc3)cc2)c1	3.977 min		
Cc1cnn(C(=O)NCCCCCc2ccccc2)c1	4.178 min		
O=C(OCc1ccc(OCc2ccccc2)cc1)n1cccn1	3.905 min		
Cc1cnn(C(=O)N2CCN(Cc3ccc(Oc4ccccc4)cc3)CC2)c1	3.987 min		210 nM
CC(C)(C)OC(=O)N1CCCN(C(=O)n2cc(C#N)cn2)CC1	3.792 min		
O=C(N1CCN(Cc2ccc(-c3ccccc3)cc2)CC1)n1cccn1	3.897 min	12 nM	
O=C(NCc1ccc(OCc2ccccc2)cc1)n1cccn1	3.896 min		
CC(C)(C)OC(=O)N1CCCN(C(=O)n2cccn2)CC1	3.518 min		
Cc1cnn(C(=O)CCCCc2ccccc2)c1	3.687 min		
O=C(N1CCCCC1)n1cccn1	3.484 min	750 nM	
Cc1cnn(C(=O)OCc2ccc(-c3ccccc3)cc2)c1	4.102 min		
CN(CCN(C)C(=O)n1cc(C#N)cn1)C(=O)OC(C)(C)C	3.791 min		
Cc1cnn(C(=O)OCc2ccc3ccccc3c2)c1	3.998 min		
O=C(Cc1ccc2ccccc2c1)n1cccn1	3.788 min		
O=C(NCc1ccc(Oc2ccccc2)cc1)n1cccn1	3.987 min		
Cc1cnn(C(=O)N(C)CCN(C)C(=O)OC(C)(C)C)c1	3.969 min		
O=C(Nc1ccc2ccccc2c1)n1cccn1	3.895 min		
CC(C)(C)OC(=O)N1CCN(C(=O)n2cccn2)CC1	3.92 min	340 nM	

Compound	Retention_time [1]	Ki [2]	Ki [3]
Cc1cnn(C(=O)NCc2ccc3ccccc3c2)c1	4.243 min		
O=C(OCc1ccc(Oc2ccccc2)cc1)n1cccn1	3.989 min		
O=C(Cc1ccc(-c2ccccc2)cc1)n1cccn1	4.1 min		
N#Cc1cnn(C(=O)OCc2ccc(-c3ccccc3)cc2)c1	4.103 min		
N#Cc1cnn(C(=O)NCc2ccc(Oc3ccccc3)cc2)c1	4.022 min		
Cc1cnn(C(=O)OCCCCCc2ccccc2)c1	4.104 min		
N#Cc1cnn(C(=O)N2CCN(Cc3ccc4ccccc4c3)CC2)c1	3.915 min		0.16 nM
O=C(OCc1ccc(-c2ccccc2)cc1)n1cccn1	3.999 min		
O=C(OCCCc1ccccc1)n1cccn1	3.669 min		
CC(C)(C)OC(=O)N1CCN(C(=O)n2cc(C#N)cn2)CC1	3.946 min	55 nM	
Cc1cnn(C(=O)OCc2ccc(Oc3ccccc3)cc2)c1	3.899 min		
Cc1ccc(CNC(=O)n2cc(C)cn2)cc1	4.11 min		
O=C(NCCCCc1ccccc1)n1cccn1	3.955 min	290 nM	
O=C(CCCCCc1ccccc1)n1cccn1	4.199 min	> 5000 nM	
N#Cc1cnn(C(=O)N2CCN(Cc3ccc(Oc4ccccc4)cc3)CC2)c1	3.927 min		0.1 nM
Cc1cnn(C(=O)NCc2ccc(-c3ccccc3)cc2)c1	3.907 min		
O=C(CCCCc1ccccc1)n1cccn1	3.977 min		
Cc1cnn(C(=O)Cc2ccc3ccccc3c2)c1	3.992 min		
N#Cc1cnn(C(=O)OCCCCc2ccccc2)c1	3.762 min	210 nM	
O=C(N1CCN(Cc2ccc(OCc3ccccc3)cc2)CC1)n1cccn1	3.929 min	10 nM	
N#Cc1cnn(C(=O)OCc2ccc3ccccc3c2)c1	3.689 min		
Cc1ccc(CNC(=O)n2cccn2)cc1	4.104 min		
N#Cc1cnn(C(=O)OCCCCCc2ccccc2)c1	4.274 min		
Cc1cnn(C(=O)Oc2ccc3ccccc3c2)c1	3.954 min		

Compound	Retention_time [1]	Ki [2]	Ki [3]
O=C(NCc1ccc(-c2ccccc2)cc1)n1cccn1	3.944 min		
O=C(N1CCN(Cc2ccc3ccccc3c2)CC1)n1cccn1	3.791 min		9.8 nM
O=C(NCCCc1ccccc1)n1cccn1	3.989 min		
N#Cc1cnn(C(=O)OCCCc2ccccc2)c1	3.927 min		
Cc1cnn(C(=O)NCc2ccc(OCc3ccccc3)cc2)c1	3.876 min		
CN(CCN(C)C(=O)n1cccn1)C(=O)OC(C)(C)C	3.884 min		
N#Cc1cnn(C(=O)NCc2ccc3ccccc3c2)c1	4.14 min		
Cc1cnn(C(=O)NCCCc2ccccc2)c1	3.616 min		
N#Cc1cnn(C(=O)NCc2ccc(-c3ccccc3)cc2)c1	3.897 min		
N#Cc1cnn(C(=O)N2CCN(Cc3ccccc3)CC2)c1	3.899 min	75 nM	
Cc1cnn(C(=O)N2CCCN(C(=O)OC(C)(C)C)CC2)c1	3.959 min		
N#Cc1cnn(C(=O)CCCCc2ccccc2)c1	3.702 min		
N#Cc1cnn(C(=O)N2CCN(Cc3ccc(-c4ccccc4)cc3)CC2)c1	3.877 min	0.19 nM	
Cc1cnn(C(=O)OCCCc2ccccc2)c1	3.69 min		
N#Cc1cnn(C(=O)Oc2ccc3ccccc3c2)c1	3.9 min		
N#Cc1cnn(C(=O)NCCCc2ccccc2)c1	3.915 min		
O=C(N1CCN(Cc2ccc(Oc3ccccc3)cc2)CC1)n1cccn1	3.893 min		9.2 nM
Cc1cnn(C(=O)N2CCN(Cc3ccccc3)CC2)c1	4.201 min	250 nM	
COC(=O)c1cnn(C(=O)N2CCN(Cc3ccc4ccccc4c3)CC2)c1	3.999 min		0.36 nM
O=C(N1CCN(Cc2ccc3ccccc3c2)CC1)n1cc(Br)cn1	3.989 min		0.47 nM
Cc1cnn(C(=O)OCc2ccc(OCc3ccccc3)cc2)c1	3.91 min		
Cc1cnn(C(=O)N2CCN(C(=O)OC(C)(C)C)CC2)c1	3.784 min	850 nM	
N#Cc1cnn(C(=O)OCc2ccc(OCc3ccccc3)cc2)c1	3.912 min		
Cc1cnn(C(=O)CCCCCc2ccccc2)c1	4.2 min	> 5000 nM	

Compound	Retention_time [1]	Ki [2]	Ki [3]
O=C(N1CCN(Cc2ccc3ccccc3c2)CC1)n1cc(I)cn1	3.844 min		0.29 nM
O=C(OCCCCCc1ccccc1)n1cccn1	4.159 min		
O=C(OCc1ccc2ccccc2c1)n1cccn1	4.008 min		
Cc1ccc(COC(=O)n2cc(C#N)cn2)cc1	3.988 min		
Cc1cnn(C(=O)N2CCN(Cc3ccc(OCc4ccccc4)cc3)CC2)c1	3.899 min	100 nM	
Cc1cnn(C(=O)N2CCN(Cc3ccc4ccccc4c3)CC2)c1	3.896 min		130 nM
Cc1cnn(C(=O)N2CCN(Cc3ccc(-c4ccccc4)cc3)CC2)c1	3.899 min	170 nM	
Cc1ccc(COC(=O)n2cc(C)cn2)cc1	4.122 min		
Cc1cnn(C(=O)NCc2ccc(Oc3ccccc3)cc2)c1	3.992 min		
Cc1ccc(CNC(=O)n2cc(C#N)cn2)cc1	3.97 min		
O=C(N1CCN(Cc2ccccc2)CC1)n1cccn1	3.894 min	180 nM	
N#Cc1cnn(C(=O)N2CCN(Cc3ccc(OCc4ccccc4)cc3)CC2)c1	3.787 min	0.16 nM	
N#Cc1cnn(C(=O)Nc2ccc3ccccc3c2)c1	3.965 min		
N#Cc1cnn(C(=O)NCCCCc2ccccc2)c1	3.746 min	42 nM	
Cc1cnn(C(=O)OCCCCc2ccccc2)c1	3.988 min	> 5000 nM	
Cc1cnn(C(=O)NCCCCc2ccccc2)c1	3.713 min	550 nM	
O=C(NCCCCCc1ccccc1)n1cccn1	4.011 min		
N#Cc1cnn(C(=O)NCCCCCc2ccccc2)c1	4.125 min		
Cc1cnn(C(=O)Cc2ccc(-c3ccccc3)cc2)c1	3.467 min		
Cc1ccc(COC(=O)n2cccn2)cc1	4.1 min		
O=C(Oc1ccc2ccccc2c1)n1cccn1	3.96 min		
N#Cc1cnn(C(=O)CCCCCc2ccccc2)c1	3.998 min	> 5000 nM	
N#Cc1cnn(C(=O)OCc2ccc(Oc3ccccc3)cc2)c1	3.92 min		
N#Cc1cnn(C(=O)NCc2ccc(OCc3ccccc3)cc2)c1	3.877 min		
